Measured values taken from the EternaBench riboswitch data.

Tested on: MS2 coat protein
Experiment: apparent Kd, MS2 coat protein; higher = weaker binding; RNA-MaP array; FMN 200 µM where present
Method in brief: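 On Illumina sequencing-chip clusters, designs were transcribed by stalled E. coli RNA polymerase and titrated with SNAP-549-labelled MS2 coat protein (0.7 or 1.5 nM, doubling to 3 µM), without and then with constant ligand, in 100 mM Tris-HCl pH 7.5, 80 mM KCl, 4 mM MgCl2, BSA, DTT, yeast tRNA and Tween-20. Apparent Kd is the median of filtered per-cluster curve fits to green signal normalised to red-channel RNA signal and control-cluster median Fmax.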

[1] = designed as: ON switch for flavin mononucleotide, no ligand
[2] = ligand present: flavin mononucleotide, designed as: ON switch for flavin mononucleotide
[3] = designed as: OFF switch for flavin mononucleotide, no ligand
[4] = ligand present: flavin mononucleotide, designed as: OFF switch for flavin mononucleotide

Sequence	apparent Kd [1]	apparent Kd [2]	apparent Kd [3]	apparent Kd [4]
UAAGUCUAAUGAGGAUAUCGUAAUGAAACAUUAUGAGAAGGCAUACAAUCAUGAGGACAUGAGGAUCACCCAUGUUGUGACCAU	33.6 nM	16.2 nM		
UCCUAGCUAGGAUAUACCCAGGGUUUGUUCUCUAACAAAACACAUGAGGAUCACCCAUGUAGAAGGAGCCGGGA			76.9 nM	70.8 nM
AGUGUGAGGCAGGAUAUGCUAUAUGUUCGUAAUGCAGAAGGGUCUACAUGAGGAUCACCCAUGUGUGCGGUUGA			183 nM	523 nM
GUAGCAUUCUGAGGAUAUGGGUUCCGGAAACGGACAUGAGGAUCACCCAUGUGGCGAAAGCCAUACUAGAAGGCAGUAUGCUAC	77.9 nM	7.46 nM		
UUGGACGUCGUAGGAUAUGUAUGAUAUUCCUACAUGAGGAUCACCCAUGUUGACAUGGAAGAAGGACAGAAGGACGAUGUCCAU	5.8 nM	4.56 nM		
AUCAGCUCGGCAGGAUAUACGUCACUGCGUCAGCAGUGUGGUAAGAUCACAUGAGGAUCACCCAUGUAGAAGGGACGAGCUGAU			11.4 nM	74.5 nM
AUACUCAUGUAAGGAUAUGCAGCCGAAACGGCUGCAGAAGGUACUAUAAUACAUGAGGAUCACCCAUGUCAAAAUAAAAUAGUC	63.5 nM	22.9 nM		
UUAAAUCAUGUAGGAUAUGCAUGGCGAAGCUACGCAGAAGGACAUGAGGAUCACCCAUGUUCUAGCUACCGAGUUCGGUGGCAA			20.2 nM	83.8 nM
CUUAUGUAAGGAUAUCAGUAGUAAAAAAAUAAAAUUACUACUGAGAAGGUACAUGAGGAUCACCCAUGUAUCAA			27.6 nM	30.4 nM
UUGGACGUCGUAGGAUAUGUAGGAUAUUCCUACAUGAGGAUCACCCAUGUUGACAUGUAAGAAGGACAGAAGGACGAUGUCCAU	208 nM	12.2 nM		
GGUUAUUGCAAGGAUAUGCUUUUUUGUGAAAUUGCAGAAGGUGCAACAUGAGGAUCACCCAUGUUGGAUGGGUU			104 nM	131 nM
CGUCGAUACCAGAAGGACAUGAGGAUCACCCAUGUAGGAUAUGGGUGACCGGGAUGGCAGACACGGUGCCCGGGCACAUGCGAC	28.9 nM	9.54 nM		
UGUGUGUGGCAGGAUAUUCCGGUCGUUGGUCGGGAAGAAGGGUCUACAUGAGGAUCACCCAUGUGACCGGUUGA			27 nM	27.5 nM
AAUUCGCGAGGAUAUACAUGAGGAUCACCCAUGUGUGUACGCAUGCACUUCAUAGGUUGUAGAAGGCGUGAGAU			19.7 nM	29.4 nM
GAUUUGUGACAAUUACAUGAGGAUCACCCAUGUUGUAGUAUGCAGGAUAUGUGGUAUAUUAUUUAACAGAAGGGCAAUAAUUUU	98 nM	46.4 nM		
AGCUAGGUAGGAUAUGCGUAAAUGUCGAAAGACGUAUUGGGACAUGAGGAUCACCCAUGUAGAAGGAUCUAGCA			39.3 nM	55.7 nM
CCCUCACAUGAGGAUCACCCAUGUUAGGAUAUCCACCGUUGAUGGUGCCGAAUCGGUAGGAGAAGGAACAUACA			23.2 nM	54.6 nM
CGAGAUCUUGAGAAGGCAUAAUAUAUAAUACCACAUGUUUACAUGAGGAUCACCCAUGUUACCUAUGAGGAUAUCAGGAUUUCG			18.5 nM	16.1 nM
AGCUAGUCAGGAUAUACGAAAAUGUCAGAAGCUGAGAAGGGACAUGAGGAUCACCCAUGUAGAAGGGACUAGCA			57.5 nM	299 nM
GCUGCAUAGGCAGGAUAUGCAACAAUUAGAAUAAAAUAUAACUAAUUGACAUGAGGAUCACCCAUGUAGAAGGGCCUGUGCAGU			21.1 nM	19.6 nM
AUGCUAUACGAAGGAUAUGGUUACAUGAGGAUCACCCAUGUUAUUCUUGUUUUCUUGUUUAUGUUCCAGAAGGUCGUAUAGCUA			47.3 nM	38.2 nM
